Drawing on ChEMBL document CHEMBL1151172, “Further labdane and kaurane diterpenoids and other constituents from Plectranthus fruticosus” (2004), this text covers Activity and MIC for 13 compounds.

For one assay, the system named is Escherichia coli. Briefly: Antimicrobial activity against Escherichia coli ATCC 25922 by serial broth microdilution method. It counts as functional. In a few lines: (§1)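 MIC by NCCLS serial broth microdilution in Mueller-Hinton broth. Compounds dissolved in DMSO and tested at graded concentrations from 250 to 7.8 µg/mL. A solvent blank was included.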
The next assay has as its system Pseudomonas aeruginosa. Briefly: Antimicrobial activity against Pseudomonas aeruginosa ATCC 27853 by serial broth microdilution method. It counts as functional, organism-based. In a few lines: as §1
The test system of another assay is Candida albicans. Kind of assay: Antimicrobial activity against Candida albicans CIP 3153A by serial broth microdilution method. The class given is functional, organism-based. The method in brief: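 Yeast MIC by serial broth microdilution following NCCLS, using YMA medium. Compounds were dissolved in DMSO and tested over graded concentrations from 250 to 7.8 µg/mL, with a solvent blank.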

In a further assay the test system is Staphylococcus aureus. Kind of assay: Antimicrobial activity against Staphylococcus aureus ATCC 25923 by serial broth microdilution method. It counts as functional. The method in brief: as §1

The structures appear in SMILES notation. ≈ marks a conversion by molar mass, not a printed value. Calls of active or inactive are those of the source. No cut-off for these calls is given here.

For `CC(=O)O[C@H]1C[C@@H]2[C@@]3(C=C(C=O)[C@H]1C3)CC[C@H]1[C@@]2(C)CCC[C@@]1(C)C(=O)O`, the result in the assay on Escherichia coli, in the assay on Pseudomonas aeruginosa and in the assay on Candida albicans was inactive.

As to `COC(=O)[C@]1(C)CCC[C@@]2(C)[C@@H]3C[C@H](OC(C)=O)[C@@H]4C[C@]3(C=C4C)[C@H](O)C[C@@H]21`, the outcome in the assay with Escherichia coli, in the assay with Pseudomonas aeruginosa and in the assay on Candida albicans was inactive.

Consider `C=C1CC[C@@H]2[C@H]([C@H]3[C@H]1CC[C@@]3(O)CO)C2(C)C`, for which the result in the assay with Escherichia coli, in the assay with Pseudomonas aeruginosa and with Candida albicans was inactive.

Regarding `C=C1C[C@]23C[C@H]1[C@@H](OC(C)=O)C[C@H]2[C@]1(C)CCC[C@@](C)(C(=O)O)[C@H]1C[C@H]3O`, the result with Escherichia coli, in the assay on Pseudomonas aeruginosa and with Candida albicans was inactive.

In the case of `C=C1C[C@@]23CC[C@H]4[C@@](C)(CCC[C@@]4(C)C(=O)OC)[C@@H]2C[C@H](O)[C@@H]1C3`, the result with Escherichia coli, with Pseudomonas aeruginosa and with Candida albicans was inactive.

`C[C@@]12CCC[C@@](C)(C(=O)O)[C@H]1C[C@@H](O)[C@@]13C[C@@H](CC[C@@H]21)[C@]1(C)O[C@@H]13`: the result in the assay on Escherichia coli, in the assay with Pseudomonas aeruginosa and with Candida albicans was inactive.

As to `CC1=C[C@]23C[C@H]1CC[C@H]2[C@]1(C)CCC[C@@](C)(C(=O)O)[C@H]1C[C@H]3O`, the result in the assay with Escherichia coli, in the assay on Pseudomonas aeruginosa and in the assay with Candida albicans was inactive.

In the case of `C=C1[C@H]2C[C@@]3(CC[C@H]4[C@@](C)(CCC[C@@]4(C)C(=O)O)[C@@H]3C[C@@H]2OC(C)=O)[C@H]1O`, the result in the assay with Escherichia coli, in the assay on Pseudomonas aeruginosa and in the assay with Candida albicans was inactive.

Take `NC[C@H]1O[C@H](O[C@H]2[C@H](O)[C@@H](O[C@H]3O[C@H](CO)[C@@H](O)[C@H](N)[C@H]3O)[C@H](N)C[C@@H]2N)[C@H](O)[C@@H](O)[C@@H]1O` [KANAMYCIN]: the MIC against Escherichia coli and against Staphylococcus aureus was below 7.8 µg/mL in each case.

As to `COC(=O)[C@]1(C)CCC[C@@]2(C)[C@@H]3C[C@H](OC(C)=O)[C@@H]4C[C@@]3(CC[C@@H]21)[C@H]1O[C@]14C`, the result with Escherichia coli, in the assay with Pseudomonas aeruginosa and with Candida albicans was inactive.

On to `C=C/C(C)=C\C[C@@H]1C(=C)CC[C@@H]2C(C)(C)[C@H](O)[C@@H](O)C[C@@]12C`, for which the outcome in the assay with Escherichia coli, in the assay with Pseudomonas aeruginosa and with Candida albicans was inactive.

Regarding `C=C1[C@H]2C[C@@]3(CC[C@H]4[C@@](C)(CCC[C@@]4(C)C(=O)OC)[C@@H]3C[C@@H]2OC(C)=O)[C@H]1O`, the outcome in the assay on Escherichia coli, with Pseudomonas aeruginosa and in the assay with Candida albicans was inactive.

Regarding `COC(=O)[C@]1(C)CCC[C@@]2(C)[C@@H]3C[C@H](OC(C)=O)[C@@H]4C[C@]3(C=C4C=O)CC[C@@H]21`, the outcome with Escherichia coli, with Pseudomonas aeruginosa and in the assay on Candida albicans was inactive. For the same compound, in the assay on Staphylococcus aureus, the MIC was found to be 62.5 µg/mL (≈ 161 µM).
